Series [1] has as its target T1, Muscarinic acetylcholine receptor M1 (Rattus norvegicus, UniProt P08482).
T1 sequence (P08482 whole entry): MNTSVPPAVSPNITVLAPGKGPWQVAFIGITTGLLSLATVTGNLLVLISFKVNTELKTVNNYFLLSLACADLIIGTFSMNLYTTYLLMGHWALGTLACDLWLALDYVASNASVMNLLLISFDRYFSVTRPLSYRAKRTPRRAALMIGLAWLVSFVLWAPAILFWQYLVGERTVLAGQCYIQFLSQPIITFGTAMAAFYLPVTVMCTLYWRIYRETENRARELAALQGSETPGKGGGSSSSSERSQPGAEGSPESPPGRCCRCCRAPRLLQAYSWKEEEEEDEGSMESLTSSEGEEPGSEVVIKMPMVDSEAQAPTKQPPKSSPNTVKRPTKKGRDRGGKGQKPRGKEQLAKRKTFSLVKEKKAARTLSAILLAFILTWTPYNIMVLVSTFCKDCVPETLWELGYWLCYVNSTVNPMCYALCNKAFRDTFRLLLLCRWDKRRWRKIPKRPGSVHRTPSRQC
The series is described as follows: Displacement of [3H]Quinuclidinyl benzilate from muscarinic M1 receptor in Wistar rat cortex synaptosomal membrane. A general note: Displacement assays read how much labelled ligand stays bound in the presence of the test substance.

The species entered for series [2] is Rattus norvegicus. The series is described as follows: Antiamnesic activity in Wistar rat assessed as reversal of scopolamine-induced memory loss by passive avoidance test. It counts as functional, organism-based.
Series [3] has as its system Rattus norvegicus. In words: Acute toxicity in orally dosed Wistar rat after 1 week. Type of series: organism-based. To be noted: in vivo, po, 168 h. A digest of the protocol: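 Rats, 8 per group, fasted 16 h, then given the compounds orally at various doses. Animals observed for 1 week after dosing, with deaths recorded daily.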
The species named for series [4] is Rattus norvegicus. In words: Reversal of scopolamine-induced memory and learning impairment in Wistar rat assessed as transfer latency for 90 seconds by plus maze test. Type of series: functional, organism-based. The method in brief: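 Elevated plus maze in male Wistar rats, 30 min after treatment, given scopolamine alone or test agent plus scopolamine; controls got 0.9% saline. Each rat is placed at the end of an open arm facing away from the centre. Transfer latency (TL) is the time to enter an enclosed arm. Day 1 has 90 s exploration (TL1, learning) and day 2 is a retest of the same rats (TL2, memory).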

For series [5], the species on record is Rattus norvegicus. The series is described as follows: Reversal of scopolamine-induced spartial working memory loss in Wistar rat assessed by Y maze task. It counts as functional. The arrangement: concentration or dose not given beside the values. The method in brief:
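Male Wistar rats (200–250 g, n = 8) receive test agent with scopolamine and explore the Y-maze 30 min later. Arm entries, including returns, are recorded visually. An alternation is successive entries into all three arms on overlapping triplets. % alternation = actual alternations/(total entries − 2) × 100, compared against the scopolamine-only group.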

Active and inactive are the calls of the source. No cut-off for these calls is given here.

For orientation: IC50 means the midpoint of a concentration-inhibition curve. What is called Ki is a dissociation constant, usually derived from enzyme kinetics or from competition with a known ligand. In series [1], `CN1CCC=C(C2CN(S(=O)(=O)c3ccccc3[N+](=O)[O-])CCO2)C1` (stereo unspecified) registered an IC50 of 314 µM and an inhibition constant (Ki) of 96 µM. Moreover, the outcome in the series filed under Rattus norvegicus [2] was Active. For the same molecule, the Activity entry in the series with Rattus norvegicus [3] is “Non-toxic”.
For `CN1CCC=C(C2CN(S(=O)(=O)c3cccc([N+](=O)[O-])c3)CCO2)C1` (stereo unspecified), in that order: 201 µM, 62 µM, “Active” and “Non-toxic”.
`CN1CCC=C(C2CN(S(=O)(=O)c3ccc([N+](=O)[O-])cc3)CCO2)C1` (stereo unspecified): in series [1], the IC50 stood at 208 µM and the Ki stood at 64 µM. The outcome in the series listed under Rattus norvegicus [2] was Active. The Activity entry with Rattus norvegicus [3] is listed as “Non-toxic”.
Molecule `CN1CCC=C(C2CN(S(=O)(=O)c3ccc(Cl)cc3)CCO2)C1` (stereo unspecified) gave an IC50 in series [1] of 0.92 µM. Moreover, affinity in series [1] was put at a Ki of 0.26 µM. Moreover, the outcome in the series listed under Rattus norvegicus [2] and in the series listed under Rattus norvegicus [4] was Active. Besides, the Activity is given as 64% in the series listed under Rattus norvegicus [5] and “Non-toxic” with Rattus norvegicus [3].
On to `Cc1ccc(S(=O)(=O)N2CCOC(C3=CCCN(C)C3)C2)cc1` (stereo unspecified), for which the IC50 in series [1] worked out at 61 µM. The molecule further gave a Ki in series [1] of 14 µM. Also, the result in the series listed under Rattus norvegicus [2] and in the series listed under Rattus norvegicus [4] was Active. In addition, the values for the Activity in the series filed under Rattus norvegicus [5] and in the series on Rattus norvegicus [3] were 62% and “Non-toxic”, respectively.
`CN1CCC=C(C2CN(S(=O)(=O)c3cc(Cl)ccc3Cl)CCO2)C1` (stereo unspecified): in series [1], the IC50 amounted to 115 µM and the inhibitory constant (Ki) was determined as 35 µM. In addition, the outcome in the series filed under Rattus norvegicus [2] was Active. The Activity in the series listed under Rattus norvegicus [5] was determined as 59%. Besides, the Activity entry in the series with Rattus norvegicus [3] is recorded as “Non-toxic”.
The molecule `CN1CCC=C(C2CN(S(=O)(=O)c3ccc(C(C)(C)C)cc3)CCO2)C1` (stereo unspecified) came in with an IC50 in series [1] of 19 µM. Moreover, the Ki in series [1] is 4 µM. In addition, the result in the series listed under Rattus norvegicus [2] and in the series filed under Rattus norvegicus [4] was Active. For the same molecule, the Activity was 61% in the series filed under Rattus norvegicus [5] and “Non-toxic” with Rattus norvegicus [3].
In series [1], `CN1CCC=C(C2CN(S(=O)(=O)c3ccccc3)CCO2)C1` (stereo unspecified) returned an IC50 of 90 µM. In addition, in series [1], the Ki amounted to 27 µM. Moreover, the result in the series filed under Rattus norvegicus [2] and in the series filed under Rattus norvegicus [4] was Active. Further, the Activity in the series filed under Rattus norvegicus [5] is given as 60%; in the series with Rattus norvegicus [3] it was “Non-toxic”.

The values are drawn from ChEMBL document CHEMBL1157180 (Bioorg Med Chem, 2008).
